According to ChEMBL document CHEMBL4673285, “Design, Synthesis, and Biological Evaluation of Linear Aliphatic Amine-Linked Triaryl Derivatives as Potent Small-Molecule Inhibitors of the Programmed Cell Death-1/Programmed Cell Death-Ligand 1 Interaction with Promising Antitumor Effects In Vivo” (J Med Chem, 2020):
Active and inactive are the calls of the source. No cut-off for these calls is given here.

Experiments:
[1] = Volume of distribution at steady state in male Sprague-Dawley rat at 4 mg/kg, iv measured up to 24 hrs by LC-MS/MS analysis; type: ADME, organism-based; settings: in vivo, read-out: Vdss
Method in brief: (§1)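 Male Sprague Dawley rats (n = 6, 6−8 weeks, 200−300 g), single 4 mg/kg iv dose in 25% MPD/10% RH40/65% water, freshly prepared. About 0.2 mL blood drawn at 0.08, 0.25, 0.5, 1, 2, 4, 8, 24 h into EDTA-K2, centrifuged 4000g 5 min at 4 °C; plasma assayed by LC−MS/MS; noncompartmental parameters reported as mean ± SD.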

[2] = AUC (0 to infinity) in male Sprague-Dawley rat plasma at 4 mg/kg, iv measured up to 24 hrs by LC-MS/MS analysis; type: ADME, organism-based; parameters: route intravenous, dose 4 mg/kg, time <=24; method in brief: as §1
[3] = Acute toxicity in C57BL/6J mouse xenografted with MC38 cells assessed as behavior changes at 15 mg/kg, ip QD for 3 week; type: organism-based; settings: in vivo, 504 h, time 3 weeks
[4] = molecular target: T1, Programmed cell death 1 ligand 1 (Homo sapiens, UniProt Q9NZQ7); assay: Inhibition of human PD-L1 cocultured in PBMC cells assessed as inhibition of PD1/PDL1 interaction mediated increase in IFN-gamma secretion at 1 uM incubated for 72 hrs by ELISA relative to control; type: cell-based
T1 sequence (Q9NZQ7 whole entry): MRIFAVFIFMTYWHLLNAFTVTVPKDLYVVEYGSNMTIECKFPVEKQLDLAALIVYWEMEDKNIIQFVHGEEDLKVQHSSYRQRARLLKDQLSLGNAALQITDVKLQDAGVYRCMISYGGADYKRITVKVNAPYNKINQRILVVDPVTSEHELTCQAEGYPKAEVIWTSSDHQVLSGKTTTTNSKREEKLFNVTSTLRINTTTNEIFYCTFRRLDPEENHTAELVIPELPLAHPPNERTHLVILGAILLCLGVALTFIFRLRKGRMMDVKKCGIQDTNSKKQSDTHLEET
Method in brief: (§2)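 Healthy-donor PBMCs, 1 × 10⁵ per well in RPMI 1640 with 10% FBS, stimulated with anti-CD3/anti-CD28 (1:1, 0.8 μg/mL final) plus PD-L1/Fc at 10 μg/mL final. Compound added at 0.1 or 1 μM final and cocultured 72 h at 37 °C, 5% CO₂. Supernatant IFN-γ measured by ELISA; quadruplicate, mean ± SEM.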

[5] = Dose normalized AUClast in male Sprague-Dawley rat at 4 mg/kg, iv measured up to 24 hrs by LC-MS/MS analysis; type: ADME, organism-based; settings: in vivo; method in brief: as §1
[6] = molecular target: T1, Programmed cell death 1 ligand 1; assay: Binding affinity to human PD-L1 expressed in CHOK1 cells assessed as inhibition of PD1/PDL1 protein-protein interaction at 500 nM incubated for 30 mins by flow cytometry analysis relative to control; type: cell-based; settings: CHO-K1
Method in brief: (§3)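 CHO-K1-hPD-L1 cells, 5 × 10⁵ per tube in PBS with 2% FBS, incubated with hPD-1/Fc (10 μg/mL final) at 4 °C for 30 min. Compound added at 500 nM final and incubated a further 30 min at 4 °C, then stained with APC anti-human IgG Fc. Percentage of hPD-1-bound cells read by flow cytometry. Blocking efficacy calculated against a no-inhibitor positive control and parental CHO-K1 negative control.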

[7] = Acute toxicity in C57BL/6J mouse xenografted with MC38 cells assessed as change in body weight at 15 mg/kg, ip QD for 3 week; type: organism-based; settings: in vivo, 504 h, time 3 weeks
Method in brief: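 Female PD-1-humanized C57BL/6J-Pdcd1^{em1(hPDCD1)/Smoc} mice, six weeks old, were acclimated 1 week. They were given 1 × 10⁶ MC38 cells (mouse PD-L1 knockout, human PD-L1 knock-in) s.c. near the hind-leg groin. Mice were randomised at 50−150 mm³ tumour volume (6 per group) and dosed 15 mg/kg ip once daily for 3 weeks. Vehicle was 0.8% DMSO/7.5% RH40 in saline. Body weight was measured twice weekly.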

[8] = molecular target: T1, Programmed cell death 1 ligand 1; assay: Binding affinity to biotinylated human AVI-PD-L1 assessed as dissociation rate constant by biolayer interferometry
[9] = Plasma concentration in male Sprague-Dawley rat at 15 mg/kg, po measured up to 24 hrs by LC-MS/MS analysis; type: ADME, organism-based
Method in brief: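 Male Sprague Dawley rats (n = 6, 6−8 weeks, 200−300 g) given a single 15 mg/kg oral dose in 25% MPD/10% RH40/65% water. Blood sampled at 0.25, 0.5, 1, 2, 4, 8, 24 h into EDTA-K2 and spun to plasma; LC−MS/MS analysis, quantifiable limit 0.5 ng/mL.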

[10] = Cytotoxicity against human PBMC cells assessed as reduction in cell viability at 6.3 uM incubated for 24 hrs by Cell-titer glo Luminescent assay; type: cell-based
Method in brief: (§4)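 Cells (Raji, RAW 264.7 or donor PBMCs) plated at 1 × 10⁴ per well in medium with 10% FBS. Treated for 24 h at 37 °C, 5% CO₂ with 100, 50, 25, 12.5, 6.25 or 3.125 μM compound, or buffer containing 0.2% DMSO. Viability read by CellTiter-Glo luminescence; killing rate = (1 − RLU compound/RLU control) × 100%; triplicate, mean ± SEM.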

[11] = molecular target: T1, Programmed cell death 1 ligand 1; assay: Binding affinity to biotinylated human AVI-PD-L1 by biolayer interferometry
Method in brief: (§5)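 Biotinylated human PD-L1/AVI at 10 μg/mL loaded on streptavidin biosensors for 300 s, then baselined. Association with compound at 20 to 0.3125 nM plus 0 nM for 180 s, then dissociation in buffer for 300 s. Data globally fitted to a 1:1 model to give ka and kdis; apparent affinity taken as their ratio.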

[12] = AUClast in male Sprague-Dawley rat at 4 mg/kg, iv measured up to 24 hrs by LC-MS/MS analysis; type: ADME, organism-based; parameters: route intravenous, dose 4 mg/kg, time <=24; settings: in vivo; method in brief: as §1
[13] = Cytotoxicity against human PBMC cells assessed as reduction in cell viability up to 100 uM incubated for 24 hrs by Cell-titer glo Luminescent assay; type: cell-based; method in brief: as §4
[14] = molecular target: T1, Programmed cell death 1 ligand 1; assay: Binding affinity to biotinylated human AVI-PD-L1 assessed as association constant by biolayer interferometry; method in brief: as §5
[15] = molecular target: T1, Programmed cell death 1 ligand 1; assay: Binding affinity to human PD-L1 expressed in CHOK1 cells assessed as inhibition of PD1/PDL1 protein-protein interaction at 500 nM incubated for 30 mins by flow cytometry analysis; type: cell-based; settings: CHO-K1; method in brief: as §3
[16] = Clearance in male Sprague-Dawley rat at 4 mg/kg, iv measured up to 24 hrs by LC-MS/MS analysis; type: ADME, organism-based; settings: in vivo; method in brief: as §1
RAW264.7 [17] = assay: Cytotoxicity against mouse RAW264.7 cells assessed as reduction in cell viability at 3.125 to 100 uM incubated for 24 hrs by Cell-titer glo Luminescent assay; type: cell-based; settings: raw264.7, 24 h, dose 3.125-100 µM; method in brief: as §4
[18] = AUC (extrapolated) in male Sprague-Dawley rat at 4 mg/kg, iv measured up to 24 hrs by LC-MS/MS analysis; type: ADME, organism-based; settings: in vivo; method in brief: as §1
[19] = Half-life in male Sprague-Dawley rat at 4 mg/kg, iv measured up to 24 hrs by LC-MS/MS analysis; type: ADME, organism-based; settings: in vivo; method in brief: as §1
[20] = Initial plasma concentration in male Sprague-Dawley rat plasma at 4 mg/kg, iv measured up to 24 hrs by LC-MS/MS analysis; type: ADME, organism-based; method in brief: as §1
[21] = MRT (0 to infinity) in male Sprague-Dawley rat at 4 mg/kg, iv measured up to 24 hrs by LC-MS/MS analysis; type: ADME, organism-based; settings: in vivo; method in brief: as §1
[22] = molecular target: T1, Programmed cell death 1 ligand 1; assay: Inhibition of human PD-L1 cocultured in PBMC cells assessed as inhibition of PD1/PDL1 interaction mediated increase in IFN-gamma secretion at 0.1 uM incubated for 72 hrs by ELISA relative to control; type: cell-based; method in brief: as §2
MC-38 = assay: Antitumor activity against mouse MC38 cells xenografted in PD-L1 knockout/PD1 knock-in C57BL/6J mouse assessed as tumor growth inhibition at 15 mg/kg, ip QD for 3 weeks measured after day 21; type: functional; parameters: scale not given: the % may be the effect or the level left
[23] = Acute toxicity in C57BL/6J mouse xenografted with MC38 cells assessed as mortality at 15 mg/kg, ip QD for 3 week; type: organism-based; settings: in vivo, 504 h, time 3 weeks
Raji [24] = assay: Cytotoxicity against human Raji cells assessed as reduction in cell viability at 3.125 uM incubated for 24 hrs by Cell-titer glo Luminescent assay; type: cell-based; method in brief: as §4
RAW264.7 [25] = assay: Cytotoxicity against mouse RAW264.7 cells assessed as reduction in cell viability incubated for 24 hrs by Cell-titer glo Luminescent assay; type: cell-based; settings: RAW264.7, 24 h; method in brief: as §4
[26] = Cytotoxicity against human PBMC cells assessed as reduction in cell viability at 100 uM incubated for 24 hrs by Cell-titer glo Luminescent assay relative to control; type: cell-based; method in brief: as §4
Raji [27] = assay: Cytotoxicity against human Raji cells assessed as reduction in cell viability incubated for 24 hrs by Cell-titer glo Luminescent assay; type: cell-based; method in brief: as §4
[28] = Cytotoxicity against human PBMC cells assessed as reduction in cell viability incubated for 24 hrs by Cell-titer glo Luminescent assay; type: cell-based; settings: dose 3.125-100 µM; method in brief: as §4

SMILES: Cc1cc(CN[C@H](CO)C(=O)O)c(OCc2cncc(C#N)c2)cc1NCc1cccc(-c2ccccc2)c1C
- Vd [1]: 2.17 L/kg
- AUC(0-inf) [2]: 908 ng·h/mL
- Activity [3]: Non-Toxic
- inhibition [4]: 56.8%
- AUClast/dose [5]: 226 ng·kg·h/mL/mg
- Efficacy [6]: 97.5%
- Activity [7]: Non-Toxic
- koff [8]: 3.53 10^-5/s
- concentration at 24 h [9]: 0.5 ng/mL
- Activity [10]: Non-Toxic
- Dissociation constant (KD) [11]: 1.62 10^-11M
- AUC(0-t) at 24 h [12]: 905 ng·h/mL
- Activity [13]: Non-Toxic
- association rate constant (kon) [14]: 2.17 10^6/M/s
- Activity [15]: Active
- clearance [16]: 74.5 mL/min/kg
- Activity (RAW264.7 [17]): Non-Toxic
- %AUCextra [18]: 0.283%
- half-life [19]: 82.8 min
- C0 at 24 h [20]: 4370 ng/mL
- MRT inf [21]: 29.2 min
- inhibition [22]: 72.9%
- Activity (MC-38): 61.7%
- Activity [23]: Non-Toxic
- Activity (Raji [24]): Non-Toxic

SMILES: COc1nc(NCc2cccc(-c3ccccc3)c2C)ccc1CNCCNC(C)=O
- EC50 (RAW264.7 [25]): 6.97 µM
- Activity [10]: Non-Toxic
- Activity [26]: 100%
- EC50 (Raji [27]): 13.8 µM
- Activity [28]: Toxic
